Experimental data: ChEMBL document CHEMBL4017520, “Discovery, Structure-Activity Relationship, and Antiparkinsonian Effect of a Potent and Brain-Penetrant Chemical Series of Positive Allosteric Modulators of Metabotropic Glutamate Receptor 4” (J Med Chem, 2017)

Key:
[1] = Half life in Sprague-Dawley rat plasma at 10 mg/kg, po administered as single dose by LC-MS/MS analysis; assay type: ADME, organism-based
Method in brief: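 Single dose ip (10 or 30 mg/kg, rat) or oral (10 mg/kg, rat or mouse); plasma Cmax, Tmax, half-life, AUC0−inf derived; brain concentration and brain/plasma ratio at 30 min postdose. Mean of 3 rats or 2 mice.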

[2] = Cmax in Sprague-Dawley rat plasma at 30 mg/kg, ip administered as single dose by LC-MS/MS analysis; assay type: ADME, organism-based; set-up: dose 30 mg/kg, route intraperitoneal
Method in brief: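 Rats dosed ip at 10 or 30 mg/kg. Plasma Cmax, Tmax, half-life and AUC0–inf were determined. Brain concentration was measured 30 min postdose, and brain/plasma ratio was taken at 30 min. Values are the mean (±SEM) of 3 rats.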

Compound O/N=c1\cc(-c2cc3cccn3cn2)oc2ccc(OCCN3CCOCC3)cc12 has a half-life [1] of 7.3 h and a Cmax [2] of 9320 ng/mL.
